CHRM1 agonist – human M1 muscarinic receptor agonism; P11229; CHO-K1 hM1, Fluo-8 calcium fluorescence, agonist mode; 0% DMSO, 100% acetylcholine EC100; activation, % at 3 µM; actives 0.33% (n = 360,000); AID 588814;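 active = activation above the run's mean compound activation plus 3 SD, cut at about 16% in these data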;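 also: peak over basal fluorescence ratio within a 140 s kinetic read after compound addition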
Target sequence (P11229 whole entry, looked up): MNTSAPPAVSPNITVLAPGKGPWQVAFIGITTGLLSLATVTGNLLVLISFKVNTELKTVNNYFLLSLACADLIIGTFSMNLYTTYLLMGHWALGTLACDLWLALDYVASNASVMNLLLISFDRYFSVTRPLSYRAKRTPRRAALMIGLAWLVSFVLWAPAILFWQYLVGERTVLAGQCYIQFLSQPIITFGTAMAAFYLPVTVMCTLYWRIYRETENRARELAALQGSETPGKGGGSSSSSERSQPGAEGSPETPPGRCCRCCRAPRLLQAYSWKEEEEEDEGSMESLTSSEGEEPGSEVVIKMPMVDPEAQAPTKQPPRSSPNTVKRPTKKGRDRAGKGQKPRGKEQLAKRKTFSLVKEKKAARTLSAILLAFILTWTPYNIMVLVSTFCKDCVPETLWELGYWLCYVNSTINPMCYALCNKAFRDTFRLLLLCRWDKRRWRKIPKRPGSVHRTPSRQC
M1 antag – blocks human M1 muscarinic receptor; P11229; CHO-K1 hM1, Fluo-8 calcium fluorescence, ACh EC80 antagonist; inhibition, % at 3 µM; actives 1.3% (n = 360,000); AID 588852;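 active = percent inhibition above its own plate's cutoff, namely the mean of that plate's compound wells plus 3 SD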;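 also: peak over basal fluorescence ratio during 140 s after agonist addition; 0% = ACh EC80 plus DMSO and 100% = DMSO alone without agonist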
TAAR1 antag – human TAAR1 antagonism | inhibition, % at 3 µM | actives 1.5% (n = 360,000) | AID 624466 | CHO RD-HGA16 TAAR1, Fluo-8 calcium fluorescence, antagonist;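 active = inhibition above a per-plate cutoff, the mean inhibition of test compounds on that plate plus 3 SD, cut at about 49% in these data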;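 also: 0% = DMSO plus EC80 beta-PEA response and 100% = DMSO alone without agonist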
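Test system – hTAAR1-expressing CHO RD-HGA16 cells, Gα16-coupled · Reagent – β-PEA at EC80 concentration, post-compound challenge · Compound dosing – 3 µM, single point · Timing – 140 s kinetic read after compound, 140 s after agonist · Detection – Fluo-8 intracellular calcium dye fluorescence, real-time kinetic reads · Control set – DMSO and EC80 PEA controls · Repeats – n of 1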
CHRM1 PAM – human CHRM1 positive allosteric modulation | P11229 | CHO-K1 hM1, Fluo-8 calcium fluorescence, ACh EC20; 0% = ACh EC20, 100% = maximal ACh | activation, % at 3 µM | actives 0.088% (n = 360,000) | AID 588819; in the data active = activation above about 19%, passing the limit was not always enough
TAAR1 agonist – human TAAR1 agonism; AID 624467; CHO RD-HGA16 TAAR1, Fluo-8 calcium fluorescence; vehicle wells 0%, saturating PEA agonist 100%; Q96RJ0; actives 0.99% (n = 360,000); activation, % at 3 µM;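 active = activation above the mean activation of all test compounds in the run plus 3 SD, cut at about 38% in these data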
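System: CHO-derived RD-HGA16 cells with stable Gα16 and human TAAR1. Times: 17-24 h plating, Fluo-8 75 min 37 °C, 30 min RT. Measured by: calcium-sensitive Fluo-8 signal, excitation 470-495, emission 515-575 nm. Read-out basis: % activation relative to PEA EC100 response. Control set: DMSO and PEA EC100. Repeats: no replicates (n 1).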
TAAR1 ag confirm – human TAAR1 agonism, confirmed. shares compounds with TAAR1 agonist. activation, % at 3 µM. actives 82% (n = 2,400). CHO RD-HGA16 TAAR1, Fluo-8 calcium fluorescence; scaled: DMSO 0%, maximal phenethylamine 100%;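 active = activation above a cutoff set at the run's mean compound activation plus 3 SD, cut at about 39% in these data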
Ga16 ag counter – nonselective agonist in parental cells, TAAR1 agonist counter-screen | shares compounds with TAAR1 agonist | CHO-Ga16 parental, Fluo-8 calcium fluorescence; normalized to maximal ATP response, DMSO zero | activation, % at 3 µM | actives 50% (n = 2,400);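 active = activation above the run cutoff, the mean activation over all tested wells plus 3 SD, cut at about 12% in these data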;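 also: 0% = DMSO wells and 100% = maximal ATP response on the peak over basal ratio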
TAAR1 desens – TAAR1 response desensitization, agonist counter-screen. shares compounds with TAAR1 agonist. CHO RD-HGA16 hTAAR1, Fluo-8 calcium, beta-PEA response inhibition. inhibition, % at 3 µM. actives 46% (n = 2,400). AID 651951;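 active = inhibition above the run cutoff, the mean inhibition of all test compounds plus 3 SD, cut at about 49% in these data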;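 also: beta-PEA stimulus applied at its EC80; loss of beta-PEA calcium signal after compound pretreatment read as receptor desensitization; 0% = DMSO with beta-PEA at EC80 and 100% = DMSO alone without agonist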
Ga16 antag count – nonselective Ga16 antagonism, counter-screen; CHO-Ga16 ATP-induced calcium, Fluo-8 fluorescence; inhibition, % at 3 µM; shares compounds with TAAR1 agonist; actives 39% (n = 2,400);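 active = inhibition above the plate's mean compound inhibition plus 3 SD, computed per plate, cut at about 22% in these data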;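 also: 0% = EC80 ATP with DMSO and 100% = DMSO wells without ATP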
The depositor's hits bear a star; · = no result given. The list is not random: actives were taken first. Their share in the collection is about 3.4%.

SMILES	CHRM1 agonist	M1 antag	TAAR1 antag	CHRM1 PAM	TAAR1 agonist	TAAR1 ag confirm	Ga16 ag counter	TAAR1 desens	Ga16 antag count
COc1ccc(/C=C/c2cc[n+](C(=O)Cc3ccccc3)cc2)cc1	-8	-3	-8	2	47*	70*	3	30	9
COC(=O)[C@@]12C[C@@H](CC(=O)NCCc3ccccc3OC)C(=O)N(Cc3ccc4c(c3)OCO4)C1=CCC(C)(C)C2	·	·	51*	·	61*	100*	0	58*	-1
CCCN(C)C1CN(Cc2cn(Cc3cc(C)cc(C)c3)nn2)S(=O)(=O)C1 (stereo unspecified)	·	·	-17	·	1	·	·	·	·
COc1ccc(/C=N/NC(=O)c2cc(-c3ccccc3)nc3ccccc23)cc1O	-3	9	40	-1	6	·	·	·	·
COc1ccc(/C=N/Nc2nc(-c3cccc(S(=O)(=O)N4CCCC4)c3)cs2)cc1OC	-7	-2	-1	2	1	·	·	·	·
Cc1ccc(-c2nc3c(Cl)cc(Cl)cc3c(=O)n2O)cc1	9	-19	39	12	80*	49*	52*	19	18
COc1ccc(/C=C2/Sc3ccc(C(=O)N4CCOCC4)cc3NC2=O)cc1OC	0	-4	-8	4	2	·	·	·	·
COC(=O)[C@]12C[C@H](CC(=O)NCc3cccs3)C(=O)N(Cc3ccc4c(c3)OCO4)C1=C[C@H](COCc1ccccc1)O[C@@H]2C	·	·	-6	·	0	·	·	·	·
COc1cc(Nc2ccn3nc(-c4ccccc4Cl)cc3n2)cc(OC)c1OC	4	-3	22	-2	3	·	·	·	·
O=C(CSC1=NS(=O)(=O)c2cc(F)ccc2N1)NCCc1ccccc1	-2	3	81*	0	101*	105*	1	94*	6
NC(=O)[C@@H]1CCCN1C(=O)[C@H](CCc1ccccc1)NC(=O)[C@H]1O[C@@H](n2cnc3c(N)ncnc32)[C@H](O)[C@@H]1O	·	·	-1	·	2	·	·	·	·
CCN1C(N(C)CCc2cccs2)=N[C@@H](c2ccccc2)C(C(=O)OC)=C1C	-13	6	18	-8	68*	74*	6	35	1
Cc1ccc(S(=O)(=O)n2nc(OC(=O)c3cccs3)cc2N)cc1	-1	11	-2	-5	92*	65*	33*	20	14
N#Cc1c(N)[nH]c(C(=O)c2ccccc2)c1-c1ccc(Br)cc1	·	·	-22	·	9	·	·	·	·
O=[N+]([O-])c1cccc(/C=N/Nc2nc(NCc3ccccc3)nc(N3CCOCC3)n2)c1O	11	-8	27	7	67*	115*	112*	93*	85*
C/C(=N\NC(=O)c1nnn(-c2nonc2N)c1-c1ccc2c(c1)OCO2)c1ccccc1	2	-5	3	14	60*	96*	46*	22	13
CCCCCCCCN1C(=O)[C@@H](CC(=O)NCc2cccc(C(F)(F)F)c2)C[C@@]2(C(=O)OC)C1=C[C@H](C(C)(C)C)O[C@@H]2C	·	·	-30	·	0	·	·	·	·
C[C@H](c1ccccc1)N1C[C@@H](COCc2ccccc2)Oc2cccc(Oc3ccc(C(C)(C)C)cc3)c2S1(=O)=O	·	·	-3	·	2	·	·	·	·
O=C1C(=O)N(CCCN2CCOCC2)C(c2ccc(Cl)cc2)/C1=C(/O)c1ccc(F)cc1 (stereo unspecified)	-2	-17	-14	11	6	·	·	·	·
Cn1c(=O)c2c(nc(N3CCCCCC3)n2Cc2cccc3ccccc23)n(C)c1=O	-1	-6	11	7	66*	72*	42*	35	28*
CCCCN1Cc2cc(C(=O)c3cc(F)ccc3O)cnc2NC1=O	-7	2	9	-5	82*	53*	24*	25	16
O=C1Nc2ccccc2/C1=N/c1sc2c(c1C(=O)NCCc1ccccc1)CCCC2	-2	9	71*	3	83*	50*	19*	27	22*
COc1ccc(-c2cc(CNc3nc(NC(C)C)nc4cc(-c5ccccc5)sc34)on2)cc1	-4	-7	-20	0	-2	·	·	·	·
Cc1cc(/C=N/NC(=O)CC2(C)OCCO2)c(C)n1-c1cc(Cl)cc(Cl)c1	-3	-8	4	5	72*	84*	50*	5	1
C=CCCC1CN(CC=C)S(=O)(=O)c2c(F)cccc2O1 (stereo unspecified)	·	·	-10	·	2	·	·	·	·
SMILES	CHRM1 agonist	M1 antag	TAAR1 antag	CHRM1 PAM	TAAR1 agonist	TAAR1 ag confirm	Ga16 ag counter	TAAR1 desens	Ga16 antag count
O=c1c2ccc(Cl)cc2nc(-c2cccc(C(F)(F)F)c2)n1O	7	-1	2	-2	52*	22	32*	8	11
CCCCCCCCN1C(=O)[C@H](CC(=O)NCCc2ccccc2OC)C[C@@]2(C(=O)OCC)CCCC=C12	·	·	-2	·	56*	57*	2	25	10
CS(=O)(=O)N1CCN(C(=O)c2cc(-c3cccs3)nc3ccccc23)CC1	8	1	29	0	19	·	·	·	·
COC(=O)C1=C(C)N(Cc2cccc(C(F)(F)F)c2)C(=NCc2cc(OC)c(OC)c(OC)c2)NC1c1ccc(Cl)cc1 (stereo unspecified)	·	·	35	·	31	·	·	·	·
O=C1OC(N2CCN(C(=O)c3ccco3)CC2)c2ccccc21 (stereo unspecified)	-4	-6	11	6	52*	66*	0	17	8
O=C1C(Cl)=C(N2CCCCCC2)C(=O)N1c1ccc(Cl)cc1	-7	7	11	-11	6	·	·	·	·
Brc1ccc(CNCc2cccs2)cc1	-7	-2	-4	-8	2	·	·	·	·
COc1ccc2[nH]c(=O)c(CN(C3CCCCC3)C(c3nnnn3Cc3ccco3)C(C)C)cc2c1 (stereo unspecified)	-2	4	·	0	·	·	·	·	·
CCN(CC)CCCNC(=O)c1cc(-c2ccccc2)c(N2CCCCC2)s1	-9	55*	8	-25	53*	55*	34*	40	18
COc1ccc(C)cc1S(=O)(=O)NCC(c1ccco1)N1CCc2ccccc2C1 (stereo unspecified)	-6	-7	-15	3	42*	62*	1	19	10
COc1ccc2c(c1)[C@@H](NC(=O)C(F)(F)F)[C@@H]1CCCC[C@]21c1ccccc1	·	·	24	·	0	·	·	·	·

High-throughput results deposited in PubChem BioAssay by The Scripps Research Institute Molecular Screening Center.
